Data reported in ChEMBL document CHEMBL2062465, “Sesquiterpenoids from Incarvillea arguta: absolute configuration and biological evaluation” (J Nat Prod, 2012).
Activity calls are given as the source filed them. The rule behind the calls is not given here. Peptide text beside a SMILES is read from it. * marks the point of attachment. Cbz = O=C(OCc1ccccc1)*

Key:
RAW264.7 [1] = experiment: Antiinflammatory activity in mouse RAW264.7 cells assessed as inhibition of LPS-stimulated NO production after 18 hrs by Griess reagent method; format: functional, cell-based; conditions: RAW264.7, 18 h
How it was run: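 NO release measured in LPS-stimulated RAW264.7 macrophages. DMSO wells were included, and MG-132 (proteasome inhibitor) served as positive control. Cell viability was checked by MTT in each experiment. IC50 was derived.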

RAW264.7 [2] = experiment: Cytotoxicity against mouse RAW264.7 cells at 0.04 to 25 uM by MTT assay; format: cell-based; conditions: raw264.7, 25 µM
How it was run: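 Viability of RAW264.7 macrophages was checked by MTT alongside each NO-production experiment, at 0.04, 0.2, 1, 5 and 25 μM.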

HL-60 = experiment: Cytotoxicity against human HL60 cells after 48 hrs by MTT assay; format: functional, cell-based; conditions: HL-60, 48 h
How it was run: (§1)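 MTT viability assay on human tumour lines. Adherent cells were seeded and allowed to attach 12 h before drug addition. Suspension cells were seeded immediately before dosing at (1−2) × 10^5 cells/mL. Cells were exposed to a range of concentrations for 48 h. Cisplatin and taxol were positive controls. IC50 values were calculated from viability.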

SMMC-7721 = experiment: Cytotoxicity against human SMMC7721 cells after 48 hrs by MTT assay; format: functional, cell-based; conditions: SMMC-7721, 48 h; how it was run: as §1
MCF7 = experiment: Cytotoxicity against human MCF7 cells after 48 hrs by MTT assay; format: functional, cell-based; conditions: MCF7, 48 h; how it was run: as §1
SW480 = experiment: Cytotoxicity against human SW480 cells after 48 hrs by MTT assay; format: functional, cell-based; conditions: SW480, 48 h; how it was run: as §1
A549 = experiment: Induction of intracellular calcium influx in human A549 cells at 10 uM after 12 hrs by fluorescence analysis; format: functional, cell-based
How it was run: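 A549 cells were seeded at 0.5 × 10^4 cells/well and grown 12 h. They were loaded with Fluo-4 AM for 30 min, then washed three times with HBSS. Compounds were tested at 10 μM in Ca2+-containing HBSS. Intracellular calcium was imaged and analysed on an automated cell-based fluorescence-imaging system.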

Row | IC50 (RAW264.7 [1]) [µM] | Structure (SMILES) | Activity (RAW264.7 [2]) | IC50 (HL-60) [µM] | IC50 (SMMC-7721) [µM] | IC50 (MCF7) [µM] | IC50 (SW480) [µM] | Activity (A549)
1 | 5.7 | C=C(CO)[C@@H]1CC(=O)C2=CCC[C@H](C)[C@@]2(C)C1 [ARGUTOSINE B] | Non-toxic | 15.2 | 34.1 | 13.5 | 15.6 | –
2 | – | C[C@H]1CCC=C2C(=O)C=C([C@]3(CO)CC[C@@](O)(CO)C4=C3C(=O)C3=CCC[C@H](C)[C@@]3(C)C4)C[C@@]21C [DIINCARVILONE A] | – | > 40 | > 40 | > 40 | > 40 | Active
3 | – | C[C@H]1CCC=C2C(=O)C=C([C@]3(CO)CC[C@](O)(CO)C4=C3C(=O)C3=CCC[C@H](C)[C@@]3(C)C4)C[C@@]21C [DIINCARVILONE B] | – | > 40 | > 40 | > 40 | > 40 | Active
4 | – | C[C@H]1CCC=C2C(=O)C=C([C@]3(CO)CC[C@@H](CO)C4=C3C(=O)C3=CCC[C@H](C)[C@@]3(C)C4)C[C@@]21C [DIINCARVILONE C] | – | > 40 | > 40 | > 40 | > 40 | –
5 | – | C[C@H]1CCC=C2C(=O)C=C([C@]3(CO)CCC(=O)C4=C3C(=O)C3=CCC[C@H](C)[C@@]3(C)C4)C[C@@]21C [DIINCARVILONE D] | – | > 40 | > 40 | > 40 | > 40 | Active
6 | – | C[C@H](CO)C1=CC(=O)C2=CCC[C@H](C)[C@@]2(C)C1 [INCARVILONE A] | – | > 40 | > 40 | > 40 | > 40 | –
7 | 0.08 | CC(C)C[C@@H](C=O)NC(=O)[C@H](CC(C)C)NC(=O)[C@H](CC(C)C)NC(=O)OCc1ccccc1 [MG-132] (Cbz-Leu-Leu-Leu-aldehyde) | – | – | – | – | – | –
